Columns and labels:
[1] = molecular target: Delta-type opioid receptor (Rattus norvegicus, UniProt P33533); experiment: Compound was evaluated for its binding affinity by displacement [3H]- DSLET from Opioid receptor delta 1 by using opioid radioligand binding assay
In short: (§1)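 Male Sprague-Dawley rat forebrain membranes in 50 mM Tris, pH 7.4. Competition against [3H]DSLET (2 nM final, δ) or [3H]DAMPGO (4 nM final, μ). Nonspecific binding defined with 10 μM levorphan. Incubated 60–90 min at 25 °C, then filtered on GF/B and counted. Ki given as mean ± SEM from at least three experiments.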

Mu-type opioid receptor = Mu-type opioid receptor (Rattus norvegicus, UniProt P33535); experiment: Compound was evaluated for its binding affinity by displacement of [3H]- DAMPGO from opioid receptor mu by using opioid radioligand binding assay; in short: as §1
Sequence of Mu-type opioid receptor (P33535 whole entry): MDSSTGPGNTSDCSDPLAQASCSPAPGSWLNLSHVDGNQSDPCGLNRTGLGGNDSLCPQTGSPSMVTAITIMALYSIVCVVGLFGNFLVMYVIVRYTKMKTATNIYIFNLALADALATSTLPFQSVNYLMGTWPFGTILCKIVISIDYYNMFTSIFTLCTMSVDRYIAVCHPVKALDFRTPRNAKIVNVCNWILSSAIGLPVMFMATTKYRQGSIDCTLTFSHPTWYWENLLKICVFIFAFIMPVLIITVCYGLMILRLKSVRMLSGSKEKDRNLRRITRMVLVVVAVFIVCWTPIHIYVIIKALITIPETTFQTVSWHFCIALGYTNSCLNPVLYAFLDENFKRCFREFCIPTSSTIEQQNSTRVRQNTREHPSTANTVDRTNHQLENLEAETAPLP

[2] = molecular target: Mu-type opioid receptor (Rattus norvegicus) (UniProt P33535); experiment: Ratio on opioid receptor mu (ki(nM)) to the opioid receptor delta (Ki(nM))
Sequence of Mu-type opioid receptor (Rattus norvegicus) (P33535 whole entry): as above

Mus musculus [3] = organism: Mus musculus; experiment: Concentration of the Compound that inhibits electrically-induced contractions of the mouse vas deferens by 50%; type: functional, organism-based
In short: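 Electrically stimulated isolated mouse vas deferens at 37 °C. Buffer had no tyrosine, ascorbic acid or disodium edetate. IC50 is the concentration that halves contractions, given as mean ± SD of two or three experiments.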

Mus musculus [4] = organism: Mus musculus; experiment: Antinociceptive effect determined at 30 min post injection by tail flick test; type: functional, organism-based
In short: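 Male CD-1 mice, 20–30 g, screened beforehand (TFL ≤ 4.0 s or HPL ≤ 15 s). Groups of 10 dosed sc with vehicle or 10, 30 or 100 mg/kg at 10 mL/kg. Radiant-heat beam focused on blackened tail, and withdrawal latency read by photosensor as the mean of two readings (12 s cutoff). ED50 ± SE in mg/kg taken at 30 min.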

NG108-15 = experiment: Concentration that inhibited PGE-stimulated cAMP formation by 50%, in NG108-15 cells.; type: functional, cell-based; details: Murinae
In short: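 NG108-15 neuroblastoma cells stimulated with PGE1. cAMP measured by radioimmunoassay. EC50 is the concentration that inhibits 50% of stimulated cAMP formation, given as mean ± SD of two determinations.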

Mus musculus [5] = organism: Mus musculus; experiment: Antinociceptive effect determined at 30 min post injection by writhing test; type: functional, organism-based
Mus musculus [6] = experiment: Antinociceptive effect determined at 30 min post injection by writhing test; Inactive at 30 mg/kg, the highest dose tested.; type: functional, organism-based; design: dose 30 mg/kg

Sequence of Delta-type opioid receptor (P33533 whole entry): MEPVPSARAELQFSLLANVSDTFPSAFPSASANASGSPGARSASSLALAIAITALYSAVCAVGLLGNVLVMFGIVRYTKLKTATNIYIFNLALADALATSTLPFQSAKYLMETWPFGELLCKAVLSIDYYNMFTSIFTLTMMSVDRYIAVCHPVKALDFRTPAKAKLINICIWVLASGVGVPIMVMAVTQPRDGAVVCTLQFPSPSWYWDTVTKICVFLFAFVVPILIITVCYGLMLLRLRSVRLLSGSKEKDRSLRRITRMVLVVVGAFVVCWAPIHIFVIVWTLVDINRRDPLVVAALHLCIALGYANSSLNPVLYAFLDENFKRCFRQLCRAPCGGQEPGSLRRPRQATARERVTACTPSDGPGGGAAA

In the case of `COC(=O)[C@H]1NC(=O)C(Cc2ccccc2)CCCNC(=O)[C@@H](NC(=O)[C@@H](N)Cc2c(C)cc(O)cc2C)C(C)(C)SSC1(C)C` (single isomer, unassigned; less polar) [listing 1 of 2 here], the Ki [1] is reported as 79 nM and the Ki (Mu-type opioid receptor) is reported as 176 nM.

`COC(=O)[C@H]1NC(=O)C(Cc2ccccc2)OCCNC(=O)[C@@H](NC(=O)[C@@H](N)Cc2c(C)cc(O)cc2C)C(C)(C)SSC1(C)C` (single isomer, unassigned; less polar) [listing 1 of 2 here] showed a Ratio [2] of 0.15.

For `COC(=O)[C@H]1NC(=O)C(Cc2ccccc2)/C=C\CNC(=O)[C@@H](NC(=O)[C@@H](N)Cc2c(C)cc(O)cc2C)C(C)(C)SSC1(C)C` (single isomer, unassigned; more polar) [listing 1 of 2 here], the Ratio [2] was 0.5.

`COC(=O)[C@H]1NC(=O)C(Cc2ccccc2)CCCNC(=O)[C@@H](NC(=O)[C@@H](N)Cc2c(C)cc(O)cc2C)C(C)(C)SSC1(C)C` (single isomer, unassigned; more polar) [listing 1 of 2 here] was tested, and the Ratio [2] was 0.5.

For `COC(=O)[C@H]1NC(=O)C(Cc2ccccc2)CCCNC(=O)[C@@H](NC(=O)[C@@H](N)Cc2c(C)cc(O)cc2C)C(C)(C)SSC1(C)C` (single isomer, unassigned; more polar) [listing 2 of 2 here], the Ki [1] was 21 nM, the EC50 (Mus musculus [3]; Mus musculus) was over 1000 nM and the Ki (Mu-type opioid receptor) was 11 nM.

For `COC(=O)[C@H]1NC(=O)C(Cc2ccccc2)/C=C\CNC(=O)[C@@H](NC(=O)[C@@H](N)Cc2c(C)cc(O)cc2C)C(C)(C)SSC1(C)C` (single isomer, unassigned; less polar) [listing 1 of 2 here], the Ki [1] was 45 nM, the EC50 (Mus musculus [3]) was over 1000 nM and the Ki (Mu-type opioid receptor) was 32 nM.

`COC(=O)[C@H]1NC(=O)C(Cc2ccccc2)OCCNC(=O)[C@@H](NC(=O)[C@@H](N)Cc2c(C)cc(O)cc2C)C(C)(C)SSC1(C)C` (single isomer, unassigned; less polar) [listing 2 of 2 here] was tested, and the Ki [1] was 43 nM, the EC50 (Mus musculus [3]) was 143 nM and the Ki (Mu-type opioid receptor) was 6.5 nM.

`COC(=O)[C@H]1NC(=O)C(Cc2ccccc2)/C=C\CNC(=O)[C@@H](NC(=O)[C@@H](N)Cc2c(C)cc(O)cc2C)C(C)(C)SSC1(C)C` (single isomer, unassigned; more polar) [listing 2 of 2 here] showed a Ki [1] of 2.3 nM, an EC50 (Mus musculus [3]) of 247 nM and a Ki (Mu-type opioid receptor) of 1.1 nM.

`COC(=O)[C@@H]1NC(=O)[C@H](Cc2ccccc2)NC(=O)CNC(=O)[C@H](NC(=O)[C@@H](N)Cc2c(C)cc(O)cc2C)C(C)(C)SSC1(C)C.Cl` showed an EC50 (Mus musculus [4]) of 40 mg/kg, an EC50 (NG108-15) of 1.1 nM and an EC50 (Mus musculus [3]; Mus musculus) of 0.65 nM. It also gave an EC50 (Mus musculus [5]) of 2.1 mg/kg.

For `CC1(C)SSC(C)(C)[C@@H](NC(=O)[C@@H](N)Cc2ccc(O)cc2)C(=O)NCC(=O)N[C@@H](Cc2ccccc2)C(=O)N[C@H]1C(=O)O`, the EC50 (NG108-15) was 18 nM and the EC50 (Mus musculus [3]; Mus musculus) was 5.2 nM.

In the case of `COC(=O)[C@@H]1NC(=O)[C@H](Cc2ccccc2)NC(=O)CNC(=O)[C@H](NC(=O)[C@@H](N)Cc2ccc(O)cc2)C(C)(C)SSC1(C)C.Cl`, the EC50 (NG108-15) is reported as 21 nM, the EC50 (Mus musculus [6]) is reported as “Not Active” and the EC50 (Mus musculus [3]; Mus musculus) is reported as 10.5 nM.

For `COC(=O)[C@H]1NC(=O)C(Cc2ccccc2)OCCNC(=O)[C@@H](NC(=O)[C@@H](N)Cc2c(C)cc(O)cc2C)C(C)(C)SSC1(C)C` (single isomer, unassigned; more polar) [listing 1 of 2 here], the Ki [1] was 91 nM, the EC50 (Mus musculus [3]) was over 1000 nM and the Ki (Mu-type opioid receptor) was 150 nM.

For `COC(=O)[C@H]1NC(=O)C(Cc2ccccc2)OCCNC(=O)[C@@H](NC(=O)[C@@H](N)Cc2c(C)cc(O)cc2C)C(C)(C)SSC1(C)C` (single isomer, unassigned; more polar) [listing 2 of 2 here], the Ratio [2] was 1.7.

For `COC(=O)[C@H]1NC(=O)C(Cc2ccccc2)CCCNC(=O)[C@@H](NC(=O)[C@@H](N)Cc2c(C)cc(O)cc2C)C(C)(C)SSC1(C)C` (single isomer, unassigned; less polar) [listing 2 of 2 here], the Ratio [2] was 2.3.

`COC(=O)[C@H]1NC(=O)C(Cc2ccccc2)/C=C\CNC(=O)[C@@H](NC(=O)[C@@H](N)Cc2c(C)cc(O)cc2C)C(C)(C)SSC1(C)C` (single isomer, unassigned; less polar) [listing 2 of 2 here] showed a Ratio [2] of 0.7.

Source: ChEMBL document CHEMBL1125510, “Analogs of the delta opioid receptor selective cyclic peptide [2-D-penicillamine,5-D-penicillamine]-enkephalin: 2',6'-dimethyltyrosine and Gly3-Phe4 amide bond isostere substitutions” (J Med Chem, 1992)
